Key:
Dipeptidyl peptidase 1 = Dipeptidyl peptidase 1 (Homo sapiens, UniProt P53634); assay: Inhibition of human recombinant cathepsin C
Summary of the method: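 Enzyme: purified human recombinant cathepsin C. IC50 in nM given as mean with standard deviation of at least three experiments.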

[1] = Metabolic stability in rat whole blood assessed as compound remaining after 30 mins; assay type: ADME, tissue-based; details: read-out: Activity
Summary of the method: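 Compound incubated in fresh rat whole blood for 30 min at 25 °C. Read-out is % of intact parent remaining, with amide hydrolysis products (P2 amino acid, P1 amino nitrile) monitored.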

[2] = Half life in iv dosed rat; assay type: ADME, organism-based; details: in vivo
Summary of the method: (§1)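 Rats dosed intravenously. Plasma samples were analysed for parent and metabolites to give clearance (ml/min/kg) and half-life.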

[3] = Clearance in iv dosed rat; assay type: ADME, organism-based; details: in vivo; summary of the method: as §1
U-937 = assay: Cytotoxicity against human U937 cells at 30 uM up to 72 hrs; assay type: functional, cell-based
Summary of the method: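 Human U937 cells were exposed to compound at 30 µM for up to 72 h and assessed for cytotoxicity.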

Rattus norvegicus = species: Rattus norvegicus; assay: Metabolic stability in rat whole blood

Sequence of Dipeptidyl peptidase 1 (P53634 25-134 limits assumed): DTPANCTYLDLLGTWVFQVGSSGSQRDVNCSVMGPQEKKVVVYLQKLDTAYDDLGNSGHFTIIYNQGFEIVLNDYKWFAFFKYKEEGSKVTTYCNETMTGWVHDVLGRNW
Sequence of Dipeptidyl peptidase 1 (P53634 231-394 limits assumed): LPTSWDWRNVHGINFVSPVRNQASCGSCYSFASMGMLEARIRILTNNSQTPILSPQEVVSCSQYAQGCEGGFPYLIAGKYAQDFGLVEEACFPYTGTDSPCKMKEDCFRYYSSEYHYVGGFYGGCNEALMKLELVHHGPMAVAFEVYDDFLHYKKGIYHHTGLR
Sequence of Dipeptidyl peptidase 1 (P53634 395-463 limits assumed): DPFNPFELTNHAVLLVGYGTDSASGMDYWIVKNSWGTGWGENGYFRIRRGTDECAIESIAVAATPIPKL

Structure (SMILES)	IC50 (Dipeptidyl peptidase 1) [nM]	other results
CS[C@@H]1CN[C@H](C(=O)NC2(C#N)CC2)C1	336	
CCS[C@@H]1CN[C@H](C(=O)N[C@H](C#N)Cc2ccccc2)C1	271	
N#C[C@]1(NC(=O)[C@@H]2C[C@H](F)CN2)C[C@H]1c1ccccc1	2190	
CS[C@@H]1CN[C@H](C(=O)N[C@H](C#N)Cc2ccc(-c3ccccc3)cc2)C1	1.7	
N#C[C@H](Cc1ccccc1)NC(=O)[C@@H]1C[C@H](Cl)CN1	495	
N#C[C@H](Cc1ccc(-c2ccccc2)cc1)NC(=O)[C@@H]1C[C@H](F)CN1	8.2	
CSCC[C@H](N)C(=O)N[C@H](C#N)Cc1c[nH]c2ccccc12	200	
N#C[C@H](Cc1ccccc1)NC(=O)[C@@H]1CCCN1	4810	
CCSC[C@H](N)C(=O)N[C@H](C#N)Cc1c[nH]c2ccccc12	630	
CS[C@@H]1CN[C@H](C(=O)N[C@H](C#N)Cc2ccccc2)C1	29	
N#C[C@H](Cc1ccc(F)cc1)NC(=O)[C@@H]1CCCN1	> 10000	
N#C[C@@]1(NC(=O)[C@@H](N)Cc2cccs2)C[C@@H]1c1ccccc1		Activity (U-937): Not toxic; half-life [2]: 84 min; remaining at 0.5 h [1]: > 98%; clearance [3]: 35 mL/min/kg; Stability (Rattus norvegicus): Stable
N#CC1(NC(=O)[C@@H]2C[C@H](F)CN2)CC1	880	
CO[C@@H]1CN[C@H](C(=O)N[C@H](C#N)Cc2ccccc2)C1	1080	
N#C[C@H](Cc1ccccc1)NC(=O)[C@@H]1C[C@H](F)CN1	133	
CSCC[C@H](N)C(=O)NCCc1c[nH]c2ccccc12	11000	
CC(C)[C@H](N)C(=O)N[C@H](C#N)Cc1c[nH]c2ccccc12	330	
CCSCC[C@H](N)C(=O)N[C@H](C#N)Cc1c[nH]c2ccccc12	1580	
C[C@@H]1CN[C@H](C(=O)N[C@H](C#N)Cc2ccccc2)C1	2500	

Now from value to compound, other results behind:

IC50 (Dipeptidyl peptidase 1) [nM]	Structure (SMILES)	other results
5.8	N#C[C@H](Cc1c[nH]c2ccccc12)NC(=O)[C@@H](N)Cc1cccs1	remaining at 0.5 h [1]: 0%
1830	N#CC1(NC(=O)[C@@H](N)Cc2cccs2)CCC1	
0.9	N#C[C@H](Cc1ccccc1)NC(=O)[C@@H](N)Cc1cccs1	half-life [2]: < 30 min; remaining at 0.5 h [1]: 0%; clearance [3]: > 100 mL/min/kg
> 3000	CC(C)(C)[C@@H](C#N)NC(=O)[C@@H](N)Cc1cccs1	remaining at 0.5 h [1]: 83%
5.1	N#C[C@H](CC1CCCCC1)NC(=O)[C@@H](N)Cc1cccs1	
1	N#C[C@H](Cc1ccc2ccccc2c1)NC(=O)[C@@H](N)Cc1cccs1	half-life [2]: < 30 min; clearance [3]: > 100 mL/min/kg
1230	N#CC1(NC(=O)[C@@H](N)Cc2cccs2)CC1c1ccccc1 (mixture of isomers)	
0.3	N#C[C@H](Cc1ccc(-c2ccccc2)s1)NC(=O)[C@@H](N)Cc1cccs1	half-life [2]: < 30 min; clearance [3]: > 100 mL/min/kg
3.8	N#C[C@@H](NC(=O)[C@@H](N)Cc1cccs1)C(c1ccccc1)c1ccccc1	half-life [2]: < 30 min; clearance [3]: > 100 mL/min/kg
12	N#CC1(NC(=O)[C@@H](N)Cc2cccs2)CC1	half-life [2]: 30 min; remaining at 0.5 h [1]: 92%; clearance [3]: 113 mL/min/kg
1420	CC(C)(C#N)NC(=O)[C@@H](N)Cc1cccs1	
0.7	N#C[C@H](Cc1nc2ccccc2s1)NC(=O)[C@@H](N)Cc1cccs1	half-life [2]: < 30 min; clearance [3]: > 100 mL/min/kg
11	N#C[C@H](CCc1ccccc1)NC(=O)[C@@H](N)Cc1cccs1	
17	N#CCNC(=O)[C@@H](N)Cc1cccs1	remaining at 0.5 h [1]: 6%
17	N#C[C@]1(NC(=O)[C@@H](N)Cc2cccs2)C[C@H]1c1ccccc1	
215	CC(C)[C@@H](C#N)NC(=O)[C@@H](N)Cc1cccs1	remaining at 0.5 h [1]: 11%
63	CC1(C)CC1(C#N)NC(=O)[C@@H](N)Cc1cccs1 (stereo partly drawn)	
